Assay results taken from PMC6682041 (ACS Omega, 2019).

Assays:
horse serum BChE [1] = molecular target: T1, horse serum BChE (Equus caballus, UniProt P81908); experiment: Cholinesterase enzyme inhibition assay; type: biochemical
electric eel AChE [2] = molecular target: T2, electric eel AChE (Electrophorus electricus, UniProt O42275); experiment: Enzyme kinetics of AChE inhibition; type: biochemical; settings: for AChE inhibition type: determined by the Lineweaver–Burk plot
How it was run: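 Electric eel AChE (0.36 U/mL solution) was preincubated 15 min at RT with the test compound (0.5–10 µM, from 10% DMSO) in sodium phosphate buffer pH 8.0. DTNB and acetylthiocholine (0.1, 0.3, 0.6 […]) were then added, with 10 min at RT and A412 read. Run in triplicate. Inhibition type came from Lineweaver–Burk plots and Ki from Dixon plots.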

[3] = molecular target: T3, human recombinant β-secretase (BACE1) (Homo sapiens, UniProt P56817); experiment: BACE1 enzyme inhibition assay; type: biochemical
T3 sequence (P56817 46-501): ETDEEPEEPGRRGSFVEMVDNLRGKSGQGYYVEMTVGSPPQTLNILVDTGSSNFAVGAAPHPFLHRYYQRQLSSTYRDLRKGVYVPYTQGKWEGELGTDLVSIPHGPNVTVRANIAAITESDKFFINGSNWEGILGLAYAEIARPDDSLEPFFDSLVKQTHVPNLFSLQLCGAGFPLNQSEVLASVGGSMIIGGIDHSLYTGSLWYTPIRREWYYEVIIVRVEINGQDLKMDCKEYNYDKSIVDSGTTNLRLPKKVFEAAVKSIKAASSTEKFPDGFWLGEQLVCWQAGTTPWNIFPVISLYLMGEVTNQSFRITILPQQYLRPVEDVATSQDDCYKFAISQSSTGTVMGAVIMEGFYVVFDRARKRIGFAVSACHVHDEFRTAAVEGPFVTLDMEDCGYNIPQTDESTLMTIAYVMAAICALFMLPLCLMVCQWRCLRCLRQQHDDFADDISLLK

Aβ25–35 = Aβ25–35 (Homo sapiens, UniProt P05067); experiment: Self-induced Aβ25–35 aggregation inhibition assay; type: biochemical; settings: read-out: inhibition of self-induced Aβ25–35 aggregation
How it was run: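 Aβ25–35 was lyophilized from HFIP, taken to a 0.4 mM stock in 65% acetonitrile and diluted 2-fold in 69 mM phosphate pH 7.0. Test compound (0.2, 2, 20 µM) or reference inhibitor (10 µM) was added, then 24 h at 4 °C. ThT (25 µM, glycine–NaOH pH 8.5) was added, with 5 min before reading ex 446/em 490 nm. %inhibition = 100 − (Fi/Fc × 100); mean ± SD, n=3.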

electric eel AChE [4] = molecular target: T2, electric eel AChE; experiment: Cholinesterase enzyme inhibition assay; type: biochemical
How it was run: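 Electric eel AChE, added as a 0.36 U/mL solution, was preincubated 15 min at room temperature in sodium phosphate buffer (pH 8.0) with test compound dissolved in 10% DMSO. DTNB and […] substrate were then added, with a further 10 min at room temperature. Absorbance was read at 412 nm, in triplicate. % inhibition = (1 − T/C) × 100; IC50 from the log dose–inhibition curve.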

human recombinant GSK-3β = human recombinant GSK-3β (Homo sapiens, UniProt P49841); experiment: biochemical
human recombinant GSK-3β, sequence (P49841 whole entry): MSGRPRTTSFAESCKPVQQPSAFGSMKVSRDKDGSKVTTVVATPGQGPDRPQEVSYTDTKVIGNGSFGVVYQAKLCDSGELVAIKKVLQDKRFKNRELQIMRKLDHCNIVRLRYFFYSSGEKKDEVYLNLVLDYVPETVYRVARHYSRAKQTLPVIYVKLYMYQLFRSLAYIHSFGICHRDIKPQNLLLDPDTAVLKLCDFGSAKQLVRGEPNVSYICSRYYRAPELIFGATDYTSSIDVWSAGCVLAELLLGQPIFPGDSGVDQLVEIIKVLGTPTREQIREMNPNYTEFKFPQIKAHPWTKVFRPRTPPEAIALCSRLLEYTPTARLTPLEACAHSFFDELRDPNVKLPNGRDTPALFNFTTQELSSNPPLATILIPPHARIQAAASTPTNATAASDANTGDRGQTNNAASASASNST

[5] = molecular target: T3, human recombinant β-secretase (BACE1); experiment: Enzyme kinetics of BACE1 inhibition; type: biochemical; settings: for BACE1 inhibition type: determined by the Lineweaver–Burk plot
How it was run: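 FRET kit using human recombinant β-secretase (1.0 U/mL solution) in assay buffer pH 4.5. The test compound (0.625–5 µM) was mixed with substrate at 250, 375 or 750 nM and incubated 60 min at RT in the dark. Fluorescence was read at ex 545/em 585 nm, and inhibition taken from the 0 to 60 min change versus control. Lineweaver–Burk plots gave the mechanism; Dixon plots gave Ki.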

horse serum BChE [6] = molecular target: T1, horse serum BChE; experiment: Enzyme kinetics of BChE inhibition; type: biochemical; settings: for BChE inhibition type: determined by the Lineweaver–Burk plot
How it was run: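 Horse serum BChE (0.36 U/mL solution) was preincubated 15 min at RT with the test compound (1.25–10 µM, from 10% DMSO) in sodium phosphate buffer pH 8.0. Reaction started with DTNB plus butyrylthiocholine (0.1, 0.3, 0.6 […]), then 10 min at RT and A412 read. Run in triplicate. Lineweaver–Burk plots gave the inhibition mode; Dixon plots gave Ki.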

T1 sequence (P81908 whole entry): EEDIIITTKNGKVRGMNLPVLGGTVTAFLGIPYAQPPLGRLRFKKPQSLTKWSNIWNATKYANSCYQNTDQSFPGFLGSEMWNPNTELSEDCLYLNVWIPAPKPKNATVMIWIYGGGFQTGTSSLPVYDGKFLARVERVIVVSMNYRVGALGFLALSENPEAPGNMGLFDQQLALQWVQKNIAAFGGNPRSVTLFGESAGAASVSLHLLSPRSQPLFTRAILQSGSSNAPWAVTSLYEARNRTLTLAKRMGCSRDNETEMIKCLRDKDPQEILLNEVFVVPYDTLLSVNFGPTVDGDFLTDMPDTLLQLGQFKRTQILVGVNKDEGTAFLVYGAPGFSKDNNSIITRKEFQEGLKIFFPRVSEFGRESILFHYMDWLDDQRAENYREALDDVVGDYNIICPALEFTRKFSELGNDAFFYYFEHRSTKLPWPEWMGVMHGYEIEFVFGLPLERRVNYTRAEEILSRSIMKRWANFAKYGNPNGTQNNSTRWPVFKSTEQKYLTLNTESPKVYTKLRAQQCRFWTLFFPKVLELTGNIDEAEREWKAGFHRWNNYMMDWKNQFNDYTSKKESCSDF
T2 sequence (O42275 24-633): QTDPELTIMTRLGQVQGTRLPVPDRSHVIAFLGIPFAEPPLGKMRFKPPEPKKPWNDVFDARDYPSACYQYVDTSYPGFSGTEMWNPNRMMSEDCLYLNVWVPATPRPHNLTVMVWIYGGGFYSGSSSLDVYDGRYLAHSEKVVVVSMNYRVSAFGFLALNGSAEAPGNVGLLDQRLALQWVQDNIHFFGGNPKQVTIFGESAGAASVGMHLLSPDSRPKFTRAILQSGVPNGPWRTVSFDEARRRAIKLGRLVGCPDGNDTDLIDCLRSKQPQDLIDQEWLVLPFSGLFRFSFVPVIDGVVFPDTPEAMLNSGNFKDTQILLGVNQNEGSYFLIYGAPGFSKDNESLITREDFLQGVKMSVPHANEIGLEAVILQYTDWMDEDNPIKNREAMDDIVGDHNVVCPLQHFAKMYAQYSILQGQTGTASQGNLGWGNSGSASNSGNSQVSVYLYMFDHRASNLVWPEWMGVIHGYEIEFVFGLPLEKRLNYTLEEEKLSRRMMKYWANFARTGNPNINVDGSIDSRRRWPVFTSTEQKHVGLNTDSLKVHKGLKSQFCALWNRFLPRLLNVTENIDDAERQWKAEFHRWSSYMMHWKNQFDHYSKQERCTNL

Row | SMILES | IC50 (horse serum BChE [1]) [µM] | Ki (electric eel AChE [2]) [µM] | AChE inhibition type (electric eel AChE [2]) | IC50 [3] [µM] | inhibition at 20 µM (Aβ25–35) [%] | IC50 (electric eel AChE [4]) [µM] | IC50 (human recombinant GSK-3β) [µM] | Ki [5] [µM] | BACE1 inhibition type [5] | Ki (horse serum BChE [6]) [µM] | BChE inhibition type (horse serum BChE [6]) | inhibition at 10 µM (Aβ25–35) [%]
1 | COCc1c(Br)c(O)c(O)c(Br)c1Br [Compound 2, 2,3,6-tribromo-4,5-dihydroxybenzyl methyl ether] | 14.4 ± 0.27 | 0.71 | mixed | 4.79 ± 0.82 | 56.7 | 9.61 ± 0.35 | 140 ± 15.1 | 0.7 | noncompetitive | 0.51 | competitive | –
2 | Oc1c(O)c(Br)c(COCc2c(Br)c(O)c(O)c(Br)c2Br)c(Br)c1Br [Compound 3, bis-(2,3,6-tribromo-4,5-dihydroxybenzyl) ether] | 4.03 ± 0.15 | 0.64 | mixed | 2.32 ± 0.1 | 58.5 | 2.66 ± 0.24 | 56.5 ± 2.48 | 1.24 | competitive | 0.37 | competitive | –
3 | COc1ccc2cc3[n+](cc2c1OC)CCc1cc2c(cc1-3)OCO2 [berberine, reference compound] | – | – | – | – | – | 1.17 ± 0.09 | – | – | – | – | – | –
4 | O=c1cc(-c2ccc(O)c(O)c2)oc2cc(O)cc(O)c12 [luteolin, reference compound] | – | – | – | – | – | – | 5.42 ± 0.19 | – | – | – | – | –
5 | OCc1c(Br)c(O)c(O)c(Br)c1Br [Compound 1, 2,3,6-tribromo-4,5-dihydroxybenzyl alcohol] | 8.95 ± 2.18 | 0.58 | mixed | 5.16 ± 0.6 | 66.8 | 7.31 ± 0.25 | 229 ± 12.1 | 3.1 | noncompetitive | 1.15 | competitive | –
6 | COc1cc(/C=C/C(=O)CC(=O)/C=C/c2ccc(O)c(OC)c2)ccc1O [curcumin, reference compound] | – | – | – | – | – | – | – | – | – | – | – | 52.4
